How the values were obtained:
Type in all cases: functional
NCI/ADR-RES = assay: Growth inhibition of human NCI/ADR-RES cells after 48 hrs by SRB assay
Method in brief: (§1)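 NCI 60-cell-line screen. Cells grown in RPMI1640 with 5% fetal calf serum and 2 mM L-glutamine, with inoculum density set by cell line. Preincubated 24 h, then given compound in DMSO at 10^-4 to 10^-8 M (five 10-fold steps) for 48 h continuous exposure. Growth measured by SRB protein assay. GI50, TGI and LC50 reported as –log molar.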

UACC-62 = assay: Growth inhibition of human UACC62 cells after 48 hrs by SRB assay; conditions: UACC-62, 48 h; method in brief: as §1
Malme-3M = assay: Growth inhibition of human MALME-3M cells after 48 hrs by SRB assay; method in brief: as §1
OVCAR-4 = assay: Growth inhibition of human OVCAR4 cells after 48 hrs by SRB assay; conditions: OVCAR-4, 48 h; method in brief: as §1
SK-MEL-5 = assay: Growth inhibition of human SK-MEL-5 cells after 48 hrs by SRB assay; conditions: SK-MEL-5, 48 h; method in brief: as §1
HL-60(TB) = assay: Growth inhibition of human HL-60(TB) cells after 48 hrs by SRB assay; conditions: HL-60, 48 h
Method in brief: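 NCI 60-cell-line screen: cells grown in RPMI1640 with 5% fetal calf serum and 2 mM L-glutamine, preincubated 24 h, then exposed to compound in DMSO at five concentrations (10^-4 to 10^-8 M) for 48 h continuous exposure. Growth estimated by sulforhodamine B protein assay; reported as pGI50 (-log molar concentration inhibiting net cell growth by 50%).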

SF-268 = assay: Growth inhibition of human SF268 cells after 48 hrs by SRB assay; conditions: SF-268, 48 h; method in brief: as §1
UO-31 = assay: Growth inhibition of human UO31 cells after 48 hrs by SRB assay; conditions: UO-31, 48 h; method in brief: as §1
HCC 2998 = assay: Growth inhibition of human HCC2998 cells after 48 hrs by SRB assay; conditions: HCC 2998, 48 h; method in brief: as §1
TK-10 = assay: Growth inhibition of human TK10 cells after 48 hrs by SRB assay; conditions: TK-10, 48 h; method in brief: as §1
MCF7 = assay: Growth inhibition of human MCF7 cells after 48 hrs by SRB assay; conditions: MCF7, 48 h; method in brief: as §1
U-251 = assay: Growth inhibition of human U251 cells after 48 hrs by SRB assay; conditions: U-251, 48 h; method in brief: as §1
CCRF-CEM = assay: Growth inhibition of human CCRF-CEM cells after 48 hrs by SRB assay; method in brief: as §1
T47D = assay: Growth inhibition of human T47D cells after 48 hrs by SRB assay; method in brief: as §1
RXF 393 = assay: Growth inhibition of human RXF393 cells after 48 hrs by SRB assay; conditions: RXF 393, 48 h; method in brief: as §1
HT-29 = assay: Growth inhibition of human HT-29 cells after 48 hrs by SRB assay; conditions: HT-29, 48 h; method in brief: as §1
OVCAR-3 = assay: Growth inhibition of human OVCAR-3 cells after 48 hrs by SRB assay; conditions: OVCAR-3, 48 h; method in brief: as §1
EKVX = assay: Growth inhibition of human EKVX cells after 48 hrs by SRB assay; method in brief: as §1
IGROV-1 = assay: Growth inhibition of human IGROV1 cells after 48 hrs by SRB assay; conditions: IGROV-1, 48 h; method in brief: as §1
SF-295 = assay: Growth inhibition of human SF295 cells after 48 hrs by SRB assay; conditions: SF-295, 48 h; method in brief: as §1
MOLT-4 = assay: Growth inhibition of human MOLT4 cells after 48 hrs by SRB assay; conditions: MOLT-4, 48 h; method in brief: as §1
BT-549 = assay: Growth inhibition of human BT549 cells after 48 hrs by SRB assay; conditions: BT-549, 48 h; method in brief: as §1
SF-539 = assay: Growth inhibition of human SF539 cells after 48 hrs by SRB assay; conditions: SF-539, 48 h; method in brief: as §1
OVCAR-8 = assay: Growth inhibition of human OVCAR8 cells after 48 hrs by SRB assay; conditions: OVCAR-8, 48 h; method in brief: as §1
NCI-H460 = assay: Growth inhibition of human NCI-H460 cells after 48 hrs by SRB assay; conditions: NCI-H460, 48 h; method in brief: as §1
KM12 = assay: Growth inhibition of human KM12 cells after 48 hrs by SRB assay; conditions: KM12, 48 h; method in brief: as §1
MDA-MB-468 = assay: Growth inhibition of human MDA-MB-468 cells after 48 hrs by SRB assay; conditions: MDA-MB-468, 48 h; method in brief: as §1
PC-3 = assay: Growth inhibition of human PC3 cells after 48 hrs by SRB assay; conditions: PC-3, 48 h; method in brief: as §1
MDA-MB-435 = assay: Growth inhibition of human MDA-MB-435 cells after 48 hrs by SRB assay; conditions: MDA-MB-435, 48 h; method in brief: as §1
A498 = assay: Growth inhibition of human A498 cells after 48 hrs by SRB assay; conditions: A498, 48 h; method in brief: as §1
COLO 205 = assay: Growth inhibition of human COLO205 cells after 48 hrs by SRB assay; conditions: COLO 205, 48 h; method in brief: as §1
SK-OV-3 = assay: Growth inhibition of human SKOV3 cells after 48 hrs by SRB assay; conditions: SK-OV-3, 48 h; method in brief: as §1
HOP-62 = assay: Growth inhibition of human HOP62 cells after 48 hrs by SRB assay; conditions: HOP-62, 48 h; method in brief: as §1
K562 = assay: Growth inhibition of human K562 cells after 48 hrs by SRB assay; conditions: K562, 48 h; method in brief: as §1
[1] = Growth inhibition of human Hs 578T cells after 48 hrs by SRB assay; method in brief: as §1
[2] = Growth inhibition of human […] cells after 48 hrs by SRB assay; method in brief: as §1
HCT-116 = assay: Growth inhibition of human HCT116 cells after 48 hrs by SRB assay; conditions: HCT-116, 48 h; method in brief: as §1

CCN(CC)c1ccc(C2=NN(C(C)=O)C(c3cc(OC)c(OC)c(OC)c3)C2)cc1 (centres undefined)
GI50 (NCI/ADR-RES): 200 nM | TGI (NCI/ADR-RES; read-out: pTGI (converted)): 501 nM | GI50 (UACC-62): 316 nM | TGI (UACC-62; read-out: pTGI (converted)): 12600 nM | GI50 (Malme-3M): 200 nM | TGI (Malme-3M; read-out: pTGI (converted)): 25100 nM | GI50 (OVCAR-4): 631 nM | TGI (OVCAR-4; read-out: pTGI (converted)): 25100 nM | GI50 (SK-MEL-5): 398 nM | TGI (SK-MEL-5; read-out: pTGI (converted)): 3980 nM | GI50 (HL-60(TB)): 126 nM | TGI (HL-60(TB); read-out: pTGI (converted)): 501 nM | GI50 (SF-268): 794 nM | TGI (SF-268; read-out: pTGI (converted)): 20000 nM | GI50 (UO-31): 398 nM | TGI (UO-31; read-out: pTGI (converted)): 15800 nM | GI50 (HCC 2998): 794 nM | TGI (HCC 2998; read-out: pTGI (converted)): 7940 nM | GI50 (TK-10): 398 nM | TGI (TK-10; read-out: pTGI (converted)): 20000 nM | GI50 (MCF7): 316 nM | TGI (MCF7; read-out: pTGI (converted)): 10000 nM | GI50 (U-251): 398 nM | TGI (U-251; read-out: pTGI (converted)): 12600 nM | GI50 (CCRF-CEM): 316 nM | TGI (CCRF-CEM; read-out: pTGI (converted)): 1000 nM | GI50 (T47D): 200 nM | TGI (T47D; read-out: pTGI (converted)): 20000 nM | GI50 (RXF 393): 398 nM | TGI (RXF 393; read-out: pTGI (converted)): 2510 nM | GI50 (HT-29): 398 nM | TGI (HT-29; read-out: pTGI (converted)): 1580 nM | GI50 (OVCAR-3): 398 nM | TGI (OVCAR-3; read-out: pTGI (converted)): 10000 nM | GI50 (EKVX): 398 nM | TGI (EKVX; read-out: pTGI (converted)): 2510 nM | GI50 (IGROV-1): 794 nM | TGI (IGROV-1; read-out: pTGI (converted)): 31600 nM | GI50 (SF-295): 200 nM | TGI (SF-295; read-out: pTGI (converted)): 631 nM | GI50 (MOLT-4): 251 nM | TGI (MOLT-4; read-out: pTGI (converted)): 3160 nM | GI50 (BT-549): 631 nM | TGI (BT-549; read-out: pTGI (converted)): 5010 nM | GI50 (SF-539): 316 nM | TGI (SF-539; read-out: pTGI (converted)): 631 nM | GI50 (OVCAR-8): 398 nM | TGI (OVCAR-8; read-out: pTGI (converted)): 5010 nM | GI50 (NCI-H460): 398 nM | TGI (NCI-H460; read-out: pTGI (converted)): 2000 nM | GI50 (KM12): 316 nM | TGI (KM12; read-out: pTGI (converted)): 12600 nM | GI50 (MDA-MB-468): 251 nM | TGI (MDA-MB-468; read-out: pTGI (converted)): 631 nM | GI50 (PC-3): 316 nM | TGI (PC-3; read-out: pTGI (converted)): 12600 nM | GI50 (MDA-MB-435): 158 nM | TGI (MDA-MB-435; read-out: pTGI (converted)): 398 nM | GI50 (A498): 316 nM | TGI (A498; read-out: pTGI (converted)): 2510 nM | GI50 (COLO 205): 316 nM | TGI (COLO 205; read-out: pTGI (converted)): 1260 nM | GI50 (SK-OV-3): 398 nM | TGI (SK-OV-3; read-out: pTGI (converted)): 15800 nM | GI50 (HOP-62): 1580 nM | TGI (HOP-62; read-out: pTGI (converted)): 25100 nM | GI50 (K562): 631 nM | TGI (K562; read-out: pTGI (converted)): > 100000 nM | GI50 [1]: 316 nM | TGI ([1]; read-out: pTGI (converted)): 25100 nM | GI50 [2]: 158 nM | TGI ([2]; read-out: pTGI (converted)): 501 nM | GI50 (HCT-116): 316 nM | TGI (HCT-116; read-out: pTGI (converted)): 12600 nM

Reference: ChEMBL document CHEMBL1221342, “Synthesis and in vitro antitumor activity of new 4,5-dihydropyrazole derivatives” (Bioorg Med Chem, 2010)
